# From ChEMBL document CHEMBL3853342, “Design, synthesis and biological evaluation of novel benzo-α-pyrone containing piperazine derivatives as potential BRAFV600E inhibitors” (Bioorg Med Chem Lett, 2016)
# Calls of active or inactive are those of the source. No cut-off for these calls is given here.
# Columns and labels:
# [1] = Antiproliferative activity against human WM1361 cells assessed as cell growth inhibition after 24 hrs by MTT assay; assay type: functional, cell-based; conditions: WM1361, 24 h
# [2] = Antiproliferative activity against human A375 cells assessed as cell growth inhibition after 24 hrs by MTT assay; assay type: functional, cell-based; conditions: A-375, 24 h
# [3] = biological target: Serine/threonine-protein kinase B-raf (Homo sapiens, UniProt P15056, V600E); assay: Inhibition of human recombinant GST-tagged BRAF catalytic domain (416 to 766 residues) V600E mutant expressed in baculovirus expression system preincubated for 1 hr followed by human full length recombinant N-terminal His-tagged MEK1 substrate addition measured after 25 mins by gel electrophoresis method
# Serine/threonine-protein kinase B-raf, sequence (P15056 2-766 V600E limits assumed): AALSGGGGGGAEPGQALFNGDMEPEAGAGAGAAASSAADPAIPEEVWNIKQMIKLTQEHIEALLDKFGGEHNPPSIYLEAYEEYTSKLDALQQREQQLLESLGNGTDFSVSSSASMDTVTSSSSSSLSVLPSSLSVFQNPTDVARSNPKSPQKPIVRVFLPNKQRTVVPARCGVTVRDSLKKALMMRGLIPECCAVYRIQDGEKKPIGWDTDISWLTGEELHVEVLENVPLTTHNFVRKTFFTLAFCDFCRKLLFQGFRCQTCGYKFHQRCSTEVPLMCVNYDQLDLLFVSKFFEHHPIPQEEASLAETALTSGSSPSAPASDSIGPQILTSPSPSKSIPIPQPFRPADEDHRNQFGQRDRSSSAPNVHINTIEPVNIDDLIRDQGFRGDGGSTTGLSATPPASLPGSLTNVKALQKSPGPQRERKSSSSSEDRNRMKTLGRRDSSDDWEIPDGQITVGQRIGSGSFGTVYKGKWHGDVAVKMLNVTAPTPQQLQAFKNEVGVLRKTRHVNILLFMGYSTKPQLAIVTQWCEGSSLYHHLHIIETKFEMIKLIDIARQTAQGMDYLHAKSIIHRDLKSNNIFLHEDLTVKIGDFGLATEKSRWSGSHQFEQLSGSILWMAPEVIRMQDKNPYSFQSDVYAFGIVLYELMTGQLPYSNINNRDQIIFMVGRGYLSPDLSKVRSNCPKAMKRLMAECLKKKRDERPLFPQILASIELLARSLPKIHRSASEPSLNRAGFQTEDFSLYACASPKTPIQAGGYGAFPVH
# [4] = Cytotoxicity against human 293T cells assessed as cell growth inhibition after 24 hrs by MTT assay; assay type: toxicity, cell-based, HEK-293T
# [5] = Antiproliferative activity against human WM266.4 cells harboring BRAF V600E mutant assessed as cell growth inhibition after 24 hrs by MTT assay; assay type: functional, cell-based; conditions: WM 266-4, 24 h
# WM 266-4 [6] = assay: Induction of apoptosis in human WM266.4 cells assessed as late apoptotic cells at 8 uM after 24 hrs by Annexin V-FITC/propidium iodide based flow cytometric analysis (reference value: 5.04 %); assay type: functional
# In short: (§1)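 Apoptosis in WM266-4 (BRAF V600E) cells after 24 h at 0, 2, 4 or 8 µM, by Annexin V-FITC/PI dual staining and flow cytometry. Percentages of apoptotic cells were calculated. Three independent experiments.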
# [7] = Induction of apoptosis in human WM1361 cells assessed as late apoptotic cells at 40 uM after 24 hrs by Annexin V-FITC/propidium iodide based flow cytometric analysis (reference value: 2.96 %); assay type: functional
# [8] = Cell cycle arrest in human WM266.4 cells assessed as accumulation at G2/M phase at 8 uM after 24 hrs by propidium iodide staining based FACS analysis (reference value: 14.39 %); assay type: functional; conditions: WM 266-4
# In short: (§2)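 WM266-4 (BRAF V600E melanoma) cells exposed to 0, 2, 4 or 8 µM for 24 h. Cell-cycle distribution by flow cytometry, with G1, S and G2/M fractions gated. Three independent experiments.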
# [9] = Cell cycle arrest in human WM266.4 cells assessed as accumulation at S phase at 8 uM after 36 hrs by propidium iodide staining based FACS analysis (reference value: 29.51 %); conditions: WM 266-4
# WM 266-4 [10] = assay: Induction of apoptosis in human WM266.4 cells assessed as necrotic cells at 4 uM after 24 hrs by Annexin V-FITC/propidium iodide based flow cytometric analysis (reference value: 0.435 %); assay type: functional; in short: as §1
# [11] = Induction of apoptosis in human WM1361 cells assessed as early apoptotic cells at 20 uM after 24 hrs by Annexin V-FITC/propidium iodide based flow cytometric analysis (reference value: 1.02 %); assay type: functional
# [12] = Induction of apoptosis in human WM1361 cells assessed as late apoptotic cells at 20 uM after 24 hrs by Annexin V-FITC/propidium iodide based flow cytometric analysis (reference value: 2.96 %); assay type: functional
# WM 266-4 [13] = assay: Induction of apoptosis in human WM266.4 cells assessed as viable cells at 8 uM after 24 hrs by Annexin V-FITC/propidium iodide based flow cytometric analysis (reference value: 92.9 %); assay type: functional; conditions: WM 266-4, 24 h, read-out: Activity; in short: as §1
# [14] = Cell cycle arrest in human WM266.4 cells assessed as accumulation at S phase at 2 uM after 24 hrs by propidium iodide staining based FACS analysis (reference value: 29.03 %); assay type: functional; conditions: WM 266-4; in short: as §2
# WM 266-4 [15] = assay: Induction of apoptosis in human WM266.4 cells assessed as necrotic cells at 8 uM after 24 hrs by Annexin V-FITC/propidium iodide based flow cytometric analysis (reference value: 0.435 %); assay type: functional; in short: as §1
# [16] = Induction of apoptosis in human WM1361 cells assessed as early apoptotic cells at 60 uM after 24 hrs by Annexin V-FITC/propidium iodide based flow cytometric analysis (reference value: 1.02 %); assay type: functional
# [17] = Induction of apoptosis in human WM1361 cells assessed as viable cells at 20 uM after 24 hrs by Annexin V-FITC/propidium iodide based flow cytometric analysis (reference value: 95.2 %); assay type: functional; conditions: WM1361, 24 h, read-out: Activity
# [18] = Induction of apoptosis in human WM1361 cells assessed as late apoptotic cells at 60 uM after 24 hrs by Annexin V-FITC/propidium iodide based flow cytometric analysis (reference value: 2.96 %); assay type: functional
# WM 266-4 [19] = assay: Induction of apoptosis in human WM266.4 cells assessed as early apoptotic cells at 8 uM after 24 hrs by Annexin V-FITC/propidium iodide based flow cytometric analysis (reference value: 1.60 %); assay type: functional; in short: as §1
# [20] = Cell cycle arrest in human WM266.4 cells assessed as accumulation at S phase at 4 uM after 24 hrs by propidium iodide staining based FACS analysis (reference value: 29.03 to 29.51%); assay type: functional; conditions: WM 266-4; in short: as §2
# [21] = Cell cycle arrest in human WM266.4 cells assessed as accumulation at G0/G1 phase at 4 uM after 24 hrs by propidium iodide staining based FACS analysis (reference value: 56.58 to 64.70%); assay type: functional; conditions: WM 266-4; in short: as §2
# [22] = Induction of apoptosis in human WM1361 cells assessed as early apoptotic cells at 40 uM after 24 hrs by Annexin V-FITC/propidium iodide based flow cytometric analysis (reference value: 1.02 %); assay type: functional
# WM 266-4 [23] = assay: Induction of apoptosis in human WM266.4 cells assessed as DNA fragmentation up to 8 uM after 24 hrs by agarose gel electrophoresis; assay type: functional, cell-based
# In short: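 DNA ladder assay: WM266-4 cells cultured at 37 °C for 24 h with 0, 2, 4 or 8 µM. DNA isolated and run on 2.0% agarose gel beside 2000 bp and 15000 bp markers. Untreated cells served as control.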
# [24] = Induction of apoptosis in human WM1361 cells assessed as viable cells at 40 uM after 24 hrs by Annexin V-FITC/propidium iodide based flow cytometric analysis (reference value: 95.2 %); assay type: functional; conditions: WM1361, 24 h, read-out: Activity
# WM 266-4 [25] = assay: Induction of apoptosis in human WM266.4 cells assessed as late apoptotic cells at 4 uM after 24 hrs by Annexin V-FITC/propidium iodide based flow cytometric analysis (reference value: 5.04 %); assay type: functional; in short: as §1
# [26] = Cell cycle arrest in human WM266.4 cells assessed as accumulation at G2/M phase at 2 uM after 24 hrs by propidium iodide staining based FACS analysis (reference value: 14.39 %); assay type: functional; conditions: WM 266-4; in short: as §2
# [27] = Cell cycle arrest in human WM266.4 cells assessed as accumulation at S phase at 8 uM after 24 hrs by propidium iodide staining based FACS analysis (reference value: 29.03 %); assay type: functional; conditions: WM 266-4; in short: as §2
# [28] = Cell cycle arrest in human WM266.4 cells assessed as accumulation at G0/G1 phase at 8 uM after 24 hrs by propidium iodide staining based FACS analysis (reference value: 56.58 %); assay type: functional; conditions: WM 266-4; in short: as §2
# WM 266-4 [29] = assay: Induction of apoptosis in human WM266.4 cells assessed as early apoptotic cells at 4 uM after 24 hrs by Annexin V-FITC/propidium iodide based flow cytometric analysis (reference value: 1.60 %); assay type: functional; in short: as §1
# WM 266-4 [30] = assay: Induction of apoptosis in human WM266.4 cells assessed as late apoptotic cells at 2 uM after 24 hrs by Annexin V-FITC/propidium iodide based flow cytometric analysis (reference value: 5.04 %); assay type: functional; in short: as §1
# [31] = Cell cycle arrest in human WM266.4 cells assessed as accumulation at G2/M phase at 4 uM after 36 hrs by propidium iodide staining based FACS analysis (reference value: 5.79 %); assay type: functional; conditions: WM 266-4
# [32] = Induction of apoptosis in human WM1361 cells assessed as necrotic cells at 60 uM after 24 hrs by Annexin V-FITC/propidium iodide based flow cytometric analysis (reference value: 0.860 %); assay type: functional
# [33] = Cell cycle arrest in human WM266.4 cells assessed as accumulation at G0/G1 phase at 2 uM after 24 hrs by propidium iodide staining based FACS analysis (reference value: 56.58 %); assay type: functional; conditions: WM 266-4; in short: as §2
# [34] = Cell cycle arrest in human WM266.4 cells assessed as accumulation at S phase at 8 uM after 12 hrs by propidium iodide staining based FACS analysis (reference value: 29.51 %); conditions: WM 266-4
# [35] = Induction of apoptosis in human WM1361 cells assessed as necrotic cells at 40 uM after 24 hrs by Annexin V-FITC/propidium iodide based flow cytometric analysis (reference value: 0.860 %); assay type: functional
# [36] = Induction of apoptosis in human WM1361 cells assessed as viable cells at 60 uM after 24 hrs by Annexin V-FITC/propidium iodide based flow cytometric analysis (reference value: 95.2 %); assay type: functional; conditions: WM1361, 24 h, read-out: Activity
# WM 266-4 [37] = assay: Induction of apoptosis in human WM266.4 cells assessed as viable cells at 2 uM after 24 hrs by Annexin V-FITC/propidium iodide based flow cytometric analysis (reference value: 92.9 %); assay type: functional; conditions: WM 266-4, 24 h, read-out: Activity; in short: as §1
# [38] = Induction of apoptosis in human WM1361 cells assessed as necrotic cells at 20 uM after 24 hrs by Annexin V-FITC/propidium iodide based flow cytometric analysis (reference value: 0.860 %); assay type: functional
# [39] = Cell cycle arrest in human WM266.4 cells assessed as accumulation at G2/M phase at 4 uM after 24 hrs by propidium iodide staining based FACS analysis (reference value: 5.79 to 14.39%); assay type: functional; conditions: WM 266-4; in short: as §2
# WM 266-4 [40] = assay: Induction of apoptosis in human WM266.4 cells assessed as early apoptotic cells at 2 uM after 24 hrs by Annexin V-FITC/propidium iodide based flow cytometric analysis (reference value: 1.60 %); assay type: functional; in short: as §1
# WM 266-4 [41] = assay: Induction of apoptosis in human WM266.4 cells assessed as necrotic cells at 2 uM after 24 hrs by Annexin V-FITC/propidium iodide based flow cytometric analysis (reference value: 0.435 %); assay type: functional; in short: as §1
# WM 266-4 [42] = assay: Induction of apoptosis in human WM266.4 cells assessed as increase in apoptotic cells after 24 hrs by Annexin V-FITC/propidium iodide based flow cytometric analysis; assay type: functional, cell-based; in short: as §1
# [43] = Cell cycle arrest in human WM266.4 cells assessed as accumulation at G2/M phase at 8 uM after 12 hrs by propidium iodide staining based FACS analysis (reference value: 5.79 %); conditions: WM 266-4
# [44] = Cell cycle arrest in human WM266.4 cells assessed as accumulation at G0/G1 phase at 8 uM after 12 hrs by propidium iodide staining based FACS analysis (reference value: 64.70 %); conditions: WM 266-4
# WM 266-4 [45] = assay: Induction of apoptosis in human WM266.4 cells assessed as viable cells at 4 uM after 24 hrs by Annexin V-FITC/propidium iodide based flow cytometric analysis (reference value: 92.9 %); assay type: functional; conditions: WM 266-4, 24 h, read-out: Activity; in short: as §1
# [46] = Cell cycle arrest in human WM266.4 cells assessed as accumulation at G0/G1 phase at 8 uM after 36 hrs by propidium iodide staining based FACS analysis (reference value: 64.70 %); conditions: WM 266-4
compound,measurement,setting,value
O=c1oc2ccccc2c(N2CCN(c3ccc(F)cc3)CC2)c1CO,IC50,[1],> 50 µM
same,IC50,[2],24.7 µM
same,IC50,[3],17.8 µM
same,CC50 at 24 h,[4],> 50 µM
same,IC50,[5],23.4 µM
O=c1oc2ccccc2c(N2CCN(C(c3ccccc3)c3ccccc3)CC2)c1CO,Activity,WM 266-4 [6],32.7%
same,Activity,[7],5.11%
same,Activity,[8],11.1%
same,Activity,[9],8.26%
same,Activity,WM 266-4 [10],1.88%
same,Activity,[11],1.16%
same,Activity,[12],3.36%
same,viability at 8 µM,WM 266-4 [13],37.1%
same,Activity,[14],21.6%
same,Activity,WM 266-4 [15],3.07%
same,Activity,[16],1.61%
same,viability at 20 µM,[17],94.1%
same,IC50,[1],21.1 µM
same,Activity,[18],5.29%
same,Activity,WM 266-4 [19],27.1%
same,Activity,[20],5.88%
same,Activity,[21],76.4%
same,Activity,[22],0.856%
same,Activity,WM 266-4 [23],Active
same,viability at 40 µM,[24],92.9%
same,Activity,WM 266-4 [25],21.2%
same,Activity,[26],12.6%
same,Activity,[27],6.48%
same,IC50,[2],2.24 µM
same,Activity,[28],82.4%
same,IC50,[3],0.37 µM
same,CC50 at 24 h,[4],> 50 µM
same,Activity,WM 266-4 [29],24.4%
same,Activity,WM 266-4 [30],14.5%
same,IC50,[5],1.35 µM
same,Activity,[31],2.41%
same,Activity,[32],1.31%
same,Activity,[33],65.8%
same,Activity,[34],21.6%
same,Activity,[35],1.15%
same,viability at 60 µM,[36],91.8%
same,viability at 2 µM,WM 266-4 [37],67%
same,Activity,[38],1.36%
same,Activity,[39],7.56%
same,Activity,WM 266-4 [40],13.4%
same,Activity,WM 266-4 [41],5.06%
same,Activity,WM 266-4 [42],Dose-dependent effect
same,Activity,[43],12.2%
same,Activity,[44],66.2%
same,viability at 4 µM,WM 266-4 [45],52.5%
same,Activity,[46],89.3%
O=c1oc2ccccc2c(N2CCN(C(c3ccc(F)cc3)c3ccc(F)cc3)CC2)c1CO,IC50,[1],29.4 µM
same,IC50,[2],3.16 µM
same,IC50,[3],0.68 µM
same,CC50 at 24 h,[4],> 50 µM
same,IC50,[5],2.57 µM
O=c1oc2ccccc2c(N2CCN(c3ccccc3F)CC2)c1CO,IC50,[1],> 50 µM
same,IC50,[2],32.1 µM
same,IC50,[3],22 µM
same,CC50 at 24 h,[4],> 50 µM
same,IC50,[5],37.6 µM
